Test results from PubChem BioAssay AID573 (SRMLSC, 2007).
About 1,400 (2.2%) of roughly 65,000 compounds were called active. For the sample, actives were picked, then their nearest neighbours and some compounds at random. Unmarked numbers belong to inactive results.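 How the source made its calls: active means growth inhibition at or above a cutoff equal to the mean over every tested compound plus 3 SD (cut at about 60% in these data); inactive means the rest.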

Experiment: growth inhibitors of E. coli tolC mutant, primary screen, strain BW25113 ΔtolC::kan, 384-well (AID 573)
Conditions: OD615, active compounds read high, concentration not given here
How it was run: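 Test system: tolC-deleted E. coli BW25113; medium: LB with kanamycin 50 µg/mL; compound: single-point testing at 10 µM; incubation: 20 h compound exposure of bacteria at 37 °C; signal: OD at 615 nm; evaluation: growth inhibition in percent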

Q: With CCOC(=O)c1c(-c2ccccc2)oc2ccc(OC(=O)N(C)C)cc12 as the compound, how does the growth inhibition read?
A: Its growth inhibition is 96.5% (active).

Q: For Cn1c(C(=O)N2CCC(C(=O)N3CCC4(CC3)OCCO4)CC2)cc2sccc21, which growth inhibition is on record?
A: The growth inhibition was 3.04%.

Q: For CCC(=NCc1ccco1)c1c(O)n(Cc2ccccc2)c(=O)[nH]c1=O, which growth inhibition is on record?
A: The growth inhibition was 7.19%.

Q: With C=Cn1ccnc1P(=S)(c1cc(N(CC)CC)ns1)c1nccn1C=C as the compound, how does the growth inhibition read?
A: The growth inhibition was 8.14%.

Q: Which growth inhibition does the source give for CCN1c2nc3c(C)cccn3c(=O)c2CC2(C(=O)N(C)C(=O)N(C)C2=O)C1C (stereo not given) here?
A: The growth inhibition was -0.7%.

Q: With c1cncc(CNC2=NCCC2)c1 as the compound, how does the growth inhibition read?
A: The growth inhibition was -5.19%.

Q: Which growth inhibition does the source give for CCC(=NCCCO)c1c(O)n(-c2ccc(OC)cc2)c(=O)[nH]c1=O here?
A: The growth inhibition was -12.6%.

Q: Which growth inhibition does the source give for CCCCCCN=C(CC)c1c(O)n(CCCC)c(=O)[nH]c1=O here?
A: The growth inhibition was 90.2% (active).

Q: Which growth inhibition does the source give for CCCC(C)n1[nH]c(=O)c2c1NC(=O)CSC2c1ccc(OC)c(OC)c1 (stereo not given) here?
A: Its growth inhibition is -7.28%.

Q: Which growth inhibition does the source give for C/C(CCc1c[nH]c2ccccc12)=N\O here?
A: The growth inhibition was -11.1%.
